Assay results gathered from unrelated publications.
Protocols differ between the studies behind these lines.
CYP3A7: Cytochrome P450 3A7 (CYP3A7, Homo sapiens, UniProt P24462)
Pancreatic alpha-amylase: Pancreatic alpha-amylase (Homo sapiens, UniProt P04746)
ALB: Albumin (ALB, Bos taurus, UniProt P02769)
PDE4C: 3',5'-cyclic-AMP phosphodiesterase 4C (PDE4C, Homo sapiens, UniProt Q08493)

SMILES | target | assay | conditions | endpoint | value
CC(C)(C)[C@@H]1NC(=O)O[C@@H]2CCC[C@H]2OC/C=C/C(F)(F)c2nc3ccccc3nc2O[C@@H]2C[C@@H](C(=O)N[C@]3(C(=O)NS(=O)(=O)C4(C)CC4)C[C@H]3C(F)F)N(C2)C1=O | CYP3A7 | enzyme activity, inhibitor, mass spectrometry | 5 min | IC50 | 12.1 µM
Oc1ccc([C@@H]2c3c(O)cc(O)cc3[C@@H]3c4c(cc(O)c5c4[C@@H]2[C@H](c2ccc(O)cc2)[C@H]5c2cc(O)cc4c2[C@@H](c2cc(O)cc(O)c2)[C@H](c2ccc(O)cc2)O4)O[C@H]3c2ccc(O)cc2)cc1 | Pancreatic alpha-amylase | enzyme activity, inhibitor |  | IC50 | 6.1 µM
CC(C)(C)OC(=O)N[C@H]1CCCCC/C=C\[C@@H]2C[C@@]2(C(=O)NS(=O)(=O)C2CC2)NC(=O)[C@@H]2C[C@@H](OC(=O)N3Cc4cccc(F)c4C3)CN2C1=O | CYP3A7 | enzyme activity, inhibitor, mass spectrometry | 5 min | IC50 | 21.9 µM
CC(C)C[C@H](NC(=O)[C@H](CC(N)=O)NC(=O)[C@H](Cc1c[nH]c2ccccc12)NC(=O)[C@@H](NC(=O)[C@H](Cc1ccc(O)cc1)NC(=O)[C@H](Cc1ccc(O)cc1)NC(=O)[C@H](CO)NC(=O)[C@H](CCCNC(=N)N)NC(=O)[C@H](Cc1c[nH]cn1)NC(=O)[C@@H](N)Cc1c[nH]c2ccccc12)[C@@H](C)O)C(=O)O | ALB | binding, SPR |  | Kd | 3.99 µM
O=C(C=Cc1ccccc1)Nc1cc(-c2ccnc(N3CCC(O)CC3)c2)ccn1 | Retinoic acid receptor RXR-alpha (RXRA, Homo sapiens, UniProt P19793) | binding, SPR |  | Kd | 0.78 µM
CCN(CC)c1ccc(/C=N/c2ccccc2F)c(O)c1 | Pancreatic alpha-amylase | enzyme activity, inhibitor, absorbance |  | IC50 | 255 µM
O=C1CCc2ccccc2O1 | Carbonic anhydrase 9 (CA9, Homo sapiens, UniProt Q16790) | enzyme activity, inhibitor, stopped-flow |  | Ki | 4.1 µM
C[C@@H](O)[C@H](NC(=O)[C@H](Cc1ccc(O)cc1)NC(=O)[C@H](Cc1ccc(O)cc1)NC(=O)[C@H](CO)NC(=O)[C@H](CCCNC(=N)N)NC(=O)[C@H](Cc1c[nH]cn1)NC(=O)[C@@H](N)Cc1c[nH]c2ccccc12)C(=O)N[C@@H](Cc1c[nH]c2ccccc12)C(=O)N[C@@H](CC(N)=O)C(=O)O | ALB | binding, SPR |  | Kd | 6.12 µM
CN(C)C(=O)c1cc2cnc(Nc3ccc(N4CCNCC4)cn3)nc2n1C1CCCC1 | PDE4C | enzyme activity, inhibitor, TR-FRET |  | IC50 | 4.4 µM
CCN(CC)c1ccc(/C=N/c2ccc(F)c(Cl)c2)c(O)c1 | Pancreatic alpha-amylase | enzyme activity, inhibitor, absorbance |  | IC50 | 190 µM
OC[C@H]1O[C@@H](Oc2cc3c4c(c2)[C@@H]([C@@H]2c5cc(O)cc6c5[C@@H](c5cc(O)cc(O)c5[C@H]2c2ccc(O)cc2)[C@H](c2ccc(O)cc2)O6)[C@H](c2ccc(O)cc2)c2c(O)cc(O)cc2[C@H]4[C@H](c2ccc(O)cc2)O3)[C@H](O)[C@@H](O)[C@@H]1O | Pancreatic alpha-amylase | enzyme activity, inhibitor |  | IC50 | > 100 µM
CCc1c(C)nc(-c2ccc(Cl)s2)nc1Nc1ccc(CC(=O)O)cc1 | PDE4C | enzyme activity, inhibitor, FP |  | IC50 | ~63 µM
CCN(CC)c1ccc(/C=N/c2ccc(Cl)cc2)c(O)c1 | Pancreatic alpha-amylase | enzyme activity, inhibitor, absorbance |  | IC50 | 63.5 µM
COc1ccc2c(O[C@@H]3C[C@H]4C(=O)N[C@]5(C(=O)NS(=O)(=O)C6CC6)C[C@H]5/C=C\CCCCN(C)C(=O)[C@@H]4C3)cc(-c3nc(C(C)C)cs3)nc2c1C | CYP3A7 | enzyme activity, inhibitor, mass spectrometry | 5 min | IC50 | 16.1 µM
N=c1c[n+](N2CCOCC2)[n-]o1 | NAD-dependent protein deacylase sirtuin-5, mitochondrial (SIRT5, Homo sapiens, UniProt Q9NXA8) | enzyme activity, inhibitor, HPLC |  | IC50 | 8 µM
